One may read the MIC as the smallest concentration in the dilution series that meets the test's criterion for growth inhibition. As usually defined, the EC50 is the midpoint of the concentration-response curve. As a reminder, the IC50 is the midpoint of a concentration-inhibition curve.

In brackets after ≈: the same amount, converted by molar mass. Activity calls are given as the source filed them.

This is an account of results in ChEMBL document CHEMBL1145788, “Synthesis of ethyl 5-phenyl-6-oxa-1-azabicyclo[3.1.0]hexane-2-carboxylate derivatives and evaluation of their antimalarial activities” (J Med Chem, 2003).

In assay [1] the test system is Mycobacterium tuberculosis. Kind of assay: Growth inhibitory activity against Mycobacterium tuberculosis H37R. The class given is functional. Put shortly:
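M. tuberculosis H37Ra growth inhibition measured by microplate Alamar Blue assay (MABA); read-out as MIC; isoniazid and kanamycin sulfate run as reference drugs.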

The subject of assay [2] is Plasmodium falciparum. Kind of assay: In vitro antimalarial activity against multidrug-resistant Plasmodium falciparum K1. The assay is classed as functional, organism-based. A digest of the protocol:
(§1)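 Cultured P. falciparum K1 (multidrug-resistant) tested by microculture radioisotope technique (Desjardins); growth measured as [3H]hypoxanthine uptake; EC50 taken as the concentration giving 50% reduction in parasite growth; chloroquine diphosphate and artemisinin as standards.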

Assay [3] concerns Vero. Kind of assay: Cytotoxicity against african green monkey kidney fibroblast (vero cell) at a concentration less than 50 ug/mL; Inactive. The following applies: Chlorocebus sabaeus. The assay is classed as functional, cell-based.
Assay [4] is described as follows: Cytotoxicity against african green monkey kidney fibroblast (vero cell). The class given is functional, cell-based. The following applies: Chlorocebus sabaeus. Put shortly:
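Vero (African green monkey kidney fibroblast) cytotoxicity run by the colorimetric method of Skehan and co-workers.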

Assay [5] deals with Plasmodium falciparum. Kind of assay: In vitro antimalarial activity against multidrug-resistant Plasmodium falciparum K1; Not active. The assay is classed as functional, organism-based. Put shortly: as §1

`CCOC(=O)[C@@]1(CCCc2ccccc2)CC[C@@]2(c3ccccc3)O[N@@]12` had an MIC in assay [1] of 200 µg/mL (≈ 569 µM). In addition, the EC50 in assay [2] turned out to be 2.9 µg/mL (≈ 8.25 µM). Moreover, the IA entry in assay [3] is “inactive”.
`C[C@@H]1CC[C@H]2[C@@H](C)C(=O)O[C@@H]3O[C@@]4(C)CC[C@@H]1[C@]32OO4` [ARTEMISININ]: the midpoint of the response in assay [2], the EC50, lay at 0.0011 µg/mL (≈ 0.0039 µM).
Consider `Cc1c2ccncc2c(C)c2c1[nH]c1ccccc12` [ELLIPTECINE], for which the IC50 in assay [4] amounted to 1 µg/mL (≈ 4.06 µM).
The molecule `CCOC(=O)[C@@]1(C2C[C@H]2C(=O)OC)CC[C@@]2(c3ccccc3)O[N@]21` (stereo partly specified) came in with an MIC in assay [1] of 100 µg/mL (≈ 302 µM). The molecule also yielded an EC50 in assay [2] of 15.9 µg/mL (≈ 48 µM). Further, the IC50 in assay [4] amounted to 43.4 µg/mL (≈ 131 µM).
On to `NNC(=O)c1ccncc1` [ISONIAZID], for which the MIC in assay [1] is 0.05 µg/mL (≈ 0.365 µM).
In the case of `C=CCC[C@]1(C(=O)OCC)CC[C@@]2(c3ccccc3)O[N@@]12`, in assay [2], a half-maximal response (EC50) required 44.2 µg/mL (≈ 154 µM).
On to `CCC[C@]1(C(=O)OCC)CC[C@@]2(c3ccccc3)O[N@@]12`, for which the minimal inhibitory concentration (MIC) in assay [1] turned out to be 100 µg/mL (≈ 363 µM). The molecule further had a half-maximal effective concentration (EC50) in assay [2] of 21.7 µg/mL (≈ 78.8 µM). In assay [4], this molecule showed an IC50 of 28.9 µg/mL (≈ 105 µM).
The molecule `CCOC(=O)[C@]1(CCCc2ccccc2)CC[C@@]2(c3ccccc3)O[N@@]12` gave an MIC in assay [1] of 25 µg/mL (≈ 71.1 µM). Further, the IA entry in assay [5] is “inactive”. The IC50 in assay [4] is greater than 50 µg/mL.
Turning to `CCC[C@@]1(C(=O)OCC)CC[C@@]2(c3ccccc3)O[N@@]12`, the MIC in assay [1] came to 100 µg/mL (≈ 363 µM). The same molecule showed an IC50 in assay [4] greater than 50 µg/mL.
`CCCCC[C@]1(C(=O)OCC)CC[C@@]2(c3ccccc3)O[N@@]12` yielded an MIC in assay [1] of 100 µg/mL (≈ 330 µM). The molecule further displayed an EC50 in assay [2] of 3.1 µg/mL (≈ 10.2 µM). The IA result in assay [3] is “inactive”.
In the case of `CCOC(=O)[C@]1(C)CC[C@@]2(c3ccccc3)O[N@@]12`, it took 200 µg/mL (≈ 809 µM) to inhibit growth in assay [1] (MIC). Moreover, the 50% inhibitory concentration (IC50) in assay [4] was greater than 50 µg/mL.
The molecule `CCOC(=O)[C@@]1(CCC=C(C)C)CC[C@@]2(c3ccccc3)O[N@@]12` showed an EC50 in assay [2] of 21.9 µg/mL (≈ 69.4 µM).
The molecule `CCCCC[C@@]1(C(=O)OCC)CC[C@@]2(c3ccccc3)O[N@@]12` displayed an MIC in assay [1] of 100 µg/mL (≈ 330 µM). Moreover, in assay [5], the IA result was “inactive”. The molecule also gave an IC50 in assay [4] greater than 50 µg/mL.
As for `CCN(CC)CCCC(C)Nc1ccnc2cc(Cl)ccc12.O=P(O)(O)O.O=P(O)(O)O` (stereo unspecified) [CHLOROQUINE PHOSPHATE], the midpoint of the response in assay [2], the EC50, lay at 0.16 µg/mL.
In assay [2], `C=CCCC[C@]1(C(=O)OCC)CC[C@@]2(c3ccccc3)O[N@@]12` returned a concentration for a half-maximal effect (EC50) of 13.9 µg/mL (≈ 46.1 µM).
For `CCOC(=O)[C@]1(C2C[C@H]2C(=O)OC)CC[C@@]2(c3ccccc3)O[N@]21` (stereo partly specified), in assay [1], the MIC turned out to be 200 µg/mL (≈ 604 µM). Besides, in assay [5], the IA entry was “inactive”. This molecule had an IC50 in assay [4] greater than 50 µg/mL.
For `CCCC[C@@]1(C(=O)OCC)CC[C@@]2(c3ccccc3)O[N@@]12`, the MIC in assay [1] was found to be 100 µg/mL (≈ 346 µM). Further, the IA entry in assay [5] and in assay [3] was “inactive” each time.
Consider `CCOC(=O)[C@@]1(CCC2OCCO2)CC[C@@]2(c3ccccc3)O[N@@]12`, for which the lowest concentration to inhibit growth in assay [1] (MIC) was 200 µg/mL (≈ 600 µM). This molecule also gave an EC50 in assay [2] of 14.7 µg/mL (≈ 44.1 µM). Moreover, the IC50 in assay [4] was greater than 50 µg/mL.
Regarding `CCOC(=O)[C@]1(CCC2OCCO2)CC[C@@]2(c3ccccc3)O[N@@]12`, in assay [5], the IA result was “inactive”. In addition, the IC50 in assay [4] is greater than 50 µg/mL.
`CCOC(=O)[C@@]1(C)CC[C@@]2(c3ccccc3)O[N@]21` gave an MIC in assay [1] of 200 µg/mL (≈ 809 µM). Also, the EC50 in assay [2] came to 4.6 µg/mL (≈ 18.6 µM). Besides, in assay [4], the IC50 is greater than 50 µg/mL.
`CCCC[C@]1(C(=O)OCC)CC[C@@]2(c3ccccc3)O[N@@]12`: in assay [1], inhibition of growth (MIC) required 100 µg/mL (≈ 346 µM). Besides, in assay [2], the EC50 amounted to 2.4 µg/mL (≈ 8.29 µM). In addition, in assay [3], the IA result was “inactive”.
